The EternaBench riboswitch data

Tested on: MS2 coat protein
Experiment: apparent Kd, MS2 coat protein; higher = weaker binding; RNA-MaP array; FMN 200 µM where present
Method in brief: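 Green signal was scaled to red-channel RNA signal and control-cluster median Fmax, and the apparent Kd was taken as the median of filtered per-cluster binding-curve fits. The binding series used SNAP-549-labelled MS2 coat protein from 0.7 or 1.5 nM, doubling to 3 µM, on designs transcribed by stalled E. coli RNA polymerase on Illumina sequencing-chip clusters. Each series ran without and then with constant ligand in 100 mM Tris-HCl pH 7.5, 80 mM KCl, 4 mM MgCl2, BSA, DTT, yeast tRNA and Tween-20.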

[1] = designed as: OFF switch for flavin mononucleotide, no ligand
[2] = ligand present: flavin mononucleotide, designed as: OFF switch for flavin mononucleotide
[3] = designed as: ON switch for flavin mononucleotide, no ligand
[4] = ligand present: flavin mononucleotide, designed as: ON switch for flavin mononucleotide

| Sequence | apparent Kd [1] | apparent Kd [2] | apparent Kd [3] | apparent Kd [4] |
| --- | --- | --- | --- | --- |
| UGGUGACGUUUCUUCUCGACAUGAGGAUCACCCAUGUAGACAGAGGAUAUCCGAGUUGCCAAUAAGGAGAAGGCUGACUGCGAA | 6.61 nM | 10.2 nM | – | – |
| GGGAAGUUAGGAUAUGCUGCUCGUCACUUGCGUGAUGAGUAGCAGAAGGAACAUGAGGAUCACCCAUGUAAAGA | 34.3 nM | 37.5 nM | – | – |
| AAAGGCCGAGGAUAUACAUGAGGAUCACCCAUGUGGACUCUGCAGAAUUGAUACCUUGGUAGAAGGUGGACCGG | 23 nM | 18.4 nM | – | – |
| UGGUACUAGGGAGGAUAUGGGAAGAUACAUGAGGAUCACCCAUGUUUAAGAAUGCCGAGAGGCAACUAGAAGGCCCUAGUAUCU | – | – | 382 nM | 18.9 nM |
| UAUUUAAGAGGAUAUACAUGAGGAUCACCCAUGUGUGUCAAUACGCGUGAUUUUUCAUGUAGAAGGCUUGGGUA | 233 nM | 129 nM | – | – |
| UUGGUUGUCGUAGGAUAUGUAGGAUAUUCCUACAUGAGGAUCACCCAUGUUAGCAUGGAAGAAGGACAGAAGGACGAUGACCAU | – | – | 1010 nM | 16.9 nM |
| AUGGACGAAGGAUAUGCAUGGAGACCGGGCAGUUCAGCGCUACAUGAGGAUCACCCAUGUAGAAGGUCGCUCCC | 16 nM | 24.6 nM | – | – |
| UCUUAUUGCAAGGAUAUGCAAAUUAUUAUUAAAGCAGAAGGUGCAACAUGAGGAUCACCCAUGUUUCCGGGAAA | 25.2 nM | 104 nM | – | – |
| UAAAUACAUGAGGAUCACCCAUGUCAAAAGACAUGAGGAUAUGUACAGUCUUCGGUCUGUACAGAAGGCAUGAAUA | – | – | 464 nM | 35 nM |
| CCAAGGAGAGGAUAUACACGGUUAUGGCCUCUUGAGUGGCGACAUGAGGAUCACCCAUGUAGAAGGCUCAGGGC | 20.2 nM | 57.4 nM | – | – |
| AUUAUUUAGUGAGGAUAUACAGAUUAUGAGUUUGUAGAAGGCACUUUCCUCAGGACAUGAGGAUCACCCAUGUGUUAAUAAGAU | 89.7 nM | 316 nM | – | – |
| UAAAAGUGAGGAUAUGCGAAGGCGUCUGAUAGACGAGGCUAGCAGAAGGCACAUGAGGAUCACCCAUGUGGGAU | 89.7 nM | 152 nM | – | – |
| GCCAUCGUACGAGGAUAUGGCACCGAAACGGUGCCAGAAGGCGUGUCAAUAGACAUGAGGAUCACCCAUGUAUUAUCGAUGGCA | – | – | 23.2 nM | 17.6 nM |
| CGCUACAGCCAGAAGGACAUGAGGAUCACCCAUGUAGGAUAUGGGAGACGCGGUCCAGUGUAGAGAAACUACGCUACUGUAGCG | – | – | 87.3 nM | 73.4 nM |
| UAGGCGAACAUGAGGAUCACCCAUGUACGCGGUAUAUGAGCGAGAAGGGUAUGAUGUGUGGUCCUACAGGAUAUCGCUAAUAAA | – | – | 26.2 nM | 6.52 nM |
| CGAGGGUGGGACCCACGCUUUCGACAUGAGGAUCACCCAUGUAAGGAUAUCGCGGCCUACCAUAGCGAGAAGGUACGUGCGGGU | 13 nM | 25.9 nM | – | – |
| UUUUUACAUGAGGAUCACCCAUGUCAGGAUAUGCUUAUAUUUUAUUAUUUUAUUUUUUGCAGAAGGGACUAUUA | 91.8 nM | 68 nM | – | – |
| ACAUGAGGAUCACCCAUGUUUAUUGGGUACUAUACUAUCAGCAAGGAUAUGCAAAUUUUUUUUACGCAGAAGGUGCAGGAACCU | 523 nM | 334 nM | – | – |
| UGUUGUAUUACAGGAUAUCUAUUGUUUUUAAUUAGAGAAGGGUAUUCACAUGAGGAUCACCCAUGUAUAUACGAGGAAGUUGUG | – | – | 50.5 nM | 53.4 nM |
| GGAUAGGACAGAGGAUAUACGUGCUAGAGAUACUAGCAAAAUUUCCUCACAUGAGGAUCACCCAUGUAGAAGGCUGUCCUGUCG | 17.1 nM | 354 nM | – | – |
| AAAAAACAUGAGGAUCACCCAUGUGAGGAUAUGAUGCGAAUAAAGAAAGAAGAAAGCAUCAGAAGGCACAUAUG | 86.6 nM | 254 nM | – | – |
| GUAGCAAUCGGAGGAUAUUCAUGAAACAUGAGGAUCACCCAUGUUAAUAUGGGAGAAGGCCGAUUGCUACAAGAGCGAAAGCUC | – | – | 8.58 nM | 5.76 nM |
| UUUGAGUUCCGAGACCGCGGGUUCACAGAAGGCAUUAUUACAUGAGGAUCACCCAUGUGGGUACAUGAGGAUAUGUGAUAUGCG | – | – | 20.5 nM | 6.99 nM |
